Assay results reported in PMC6843711 (ACS Omega, 2019).

Assays:
[1] = DPPH free radical scavenging assay
How it was run: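 Methanolic test compound at 0.2–1.0 μg/mL was mixed with 0.004% methanolic DPPH and kept in the dark for 30 min. Absorbance was read at 517 nm. Compound solution without DPPH served as blank and DPPH alone as control. Percent inhibition was derived from absorbance with and without antioxidant. Each measurement was repeated three times.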

diabetic mice [2] = assay: Blood glucose levels in diabetic mice; assay type: in vivo; conditions: LOQ = 20 mM
How it was run: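 Male mice (about 20 ± 2 g) were randomised into eight groups (n = 5). After an 18 h fast, diabetes was induced with a single ip alloxan dose of 50 mg/kg in 0.5 mL, and diabetic animals served as positive control. Test compound was given ip in 0.5 mL for 1 week, with saline as negative control. Cardiac blood was drawn under diethyl ether, and serum (600g, 15 min) was assayed for glucose. Triplicate; mean ± SD; Kruskal–Wallis, p < 0.05.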

diabetic mice [3] = assay: Hematological study in vivo; conditions: ip; for Alb / Chlst / Cr / TG / UA: serum
How it was run: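 Alloxan-diabetic male mice (single 50 mg/kg ip after 18 h fast; n = 5 per group) received test compound ip for 1 week, with a saline group as control. Cardiac blood was drawn under diethyl ether into 10% EDTA for automated haematology (RBC, WBC, Hb, MCV, MCH, MCHC, PLT, RDW, HCT) and into plain tubes. Serum (600g, 15 min) was assayed for albumin, uric acid, glucose, triglyceride and cholesterol. Triplicate; mean ± SD; Kruskal–Wallis.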

[4] = read-out: IC50, inhibition of CuSO4-induced oxidation of human LDL; cited from earlier work

Row | HB (diabetic mice [3]; dose 0.3 mM) | HCT (diabetic mice [3]; dose 0.3 mM) | MCH (diabetic mice [3]; dose 0.3 mM) | MCHC (diabetic mice [3]; dose 0.3 mM) | MCV (diabetic mice [3]; dose 0.3 mM) | RBC (diabetic mice [3]; dose 0.3 mM) | RDW (diabetic mice [3]; dose 0.3 mM) | WBC (diabetic mice [3]; dose 0.3 mM) | HB (diabetic mice [3]; dose 0.5 mM) | HCT (diabetic mice [3]; dose 0.5 mM) | MCH (diabetic mice [3]; dose 0.5 mM) | MCHC (diabetic mice [3]; dose 0.5 mM) | MCV (diabetic mice [3]; dose 0.5 mM) | Compound | Inhibition percent (%), DPPH scavenging ([1]; conc. 0.2 μg mL^–1) | Inhibition percent (%), DPPH scavenging ([1]; conc. 0.4 μg mL^–1) | Inhibition percent (%), DPPH scavenging ([1]; conc. 0.6 μg mL^–1) | Inhibition percent (%), DPPH scavenging ([1]; conc. 0.8 μg mL^–1) | Inhibition percent (%), DPPH scavenging ([1]; conc. 1.0 μg mL^–1) | Mean blood glucose level (diabetic mice [2]; conc. 0.3 mM) | Mean blood glucose level (diabetic mice [2]; conc. 0.5 mM) | further results
1 | – | – | – | – | – | – | – | – | – | – | – | – | – | O=C1O[C@H]([C@@H](O)CO)C(O)=C1O [AA, Ascorbic Acid, reference compound] | 53.13 ± 0.7% | 61.22 ± 0.7% | 69.18 ± 1% | 88.47 ± 0.9% | 98.03 ± 2% | – | – | –
2 | – | – | – | – | – | – | – | – | – | – | – | – | – | Cc1nn(-c2ccccc2)c(Cl)c1C1Nc2ccccc2C(=O)N1c1ccccc1 (stereo not drawn) [Compound 4g, 2-(5-Chloro-3-methyl-1-phenyl-1H-pyrazol-4-yl)-3-phenyl-2,3-dihydroquinazolin-4(1H)-one] | 20.71 ± 0.2% | 20.32 ± 0.2% | 20.51 ± 0.1% | 21.16 ± 0.1% | 20.62 ± 0.5% | 65 ± 2 mM | 27 ± 1 mM | –
3 | 14.5 ± 0.1 g/dL | 37.1 ± 0.1% | 15.8 ± 0.1 ρg | 44.0 ± 0.2 g/dL | 40.9 μm^3 | 9.05 10^6/mm^3 | 21.8 ± 0.03% | 5.3 10^3/mm^3 | 14.2 ± 0.25 g/dL | 37.9 ± 0.1% | 15.5 ± 0.23 ρg | 41.2 ± 0.1 g/dL | 40.1 μm^3 | Cc1ccc(N2C(=O)c3ccccc3NC2c2c(C)nn(-c3ccccc3)c2Cl)cc1 (stereo not drawn) [Compound 4h, 2-(5-Chloro-3-methyl-1-phenyl-1H-pyrazol-4-yl)-3-(p-tolyl)-2,3-dihydroquinazolin-4(1H)-one] | 11.42 ± 0.03% | 11.44 ± 0.02% | 11.46 ± 0.02% | 11.48 ± 0.04% | 11.50 ± 0.07% | 44 ± 1 mM | 22 ± 1 mM | RBC (diabetic mice [3]; dose 0.5 mM): 9.92 10^6/mm^3; RDW (diabetic mice [3]; dose 0.5 mM): 23.6 ± 0.02%; WBC (diabetic mice [3]; dose 0.5 mM): 5.6 10^3/mm^3; Alb (diabetic mice [3]; dose 0.3 mM): 2.7 ± 0.04 g/dL; Chlst (diabetic mice [3]; dose 0.3 mM): 64 ± 3.2 mg/dL; Cr (diabetic mice [3]; dose 0.3 mM): 0.41 ± 0.05 mg/dL; TG (diabetic mice [3]; dose 0.3 mM): 127 ± 1.5 mg/dL; UA (diabetic mice [3]; dose 0.3 mM): 61 ± 3 µM; Alb (diabetic mice [3]; dose 0.5 mM): 2.7 ± 0.02 g/dL; Chlst (diabetic mice [3]; dose 0.5 mM): 58 ± 6 mg/dL; Cr (diabetic mice [3]; dose 0.5 mM): 0.4 ± 0.05 mg/dL; TG (diabetic mice [3]; dose 0.5 mM): 109 ± 0.7 mg/dL; UA (diabetic mice [3]; dose 0.5 mM): 62 ± 1.5 µM
4 | – | – | – | – | – | – | – | – | – | – | – | – | – | Cc1nn(-c2ccccc2)c(Cl)c1C1Nc2ccccc2C(=O)N1c1ccc(O)cc1 (stereo not drawn) [Compound 4i, 2-(5-Chloro-3-methyl-1-phenyl-1H-pyrazol-4-yl)-3-(4-hydroxyphenyl)-2,3-dihydroquinazolin-4(1H)-one] | 80.07 ± 0.77% | 81.18 ± 0.5% | 83.9 ± 0.1% | 85.62 ± 0.3% | 86.47 ± 0.27% | 44 ± 1 mM | <LOQ | –
5 | 14.8 ± 0.34 g/dL | 38.6 ± 0.1% | 15.7 ± 0.2 ρg | 38.6 ± 0.2 g/dL | 40.2 μm^3 | 9.34 10^6/mm^3 | 22.5 ± 0.01% | 7.6 10^3/mm^3 | 14.8 ± 0.3 g/dL | 39.6 ± 0.08% | 15.5 ± 0.03 ρg | 38.2 ± 0.1 g/dL | 39.9 μm^3 | Cc1nn(-c2ccccc2)c(Cl)c1C1Nc2ccccc2C(=O)N1c1ccc(Cl)cc1 (stereo not drawn) [Compound 4j, 2-(5-Chloro-3-methyl-1-phenyl-1H-pyrazol-4-yl)-3-(4-chlorophenyl)-2,3-dihydroquinazolin-4(1H)-one] | 79.9 ± 0.9% | 87.68 ± 0.7% | 93.58 ± 1% | 99.37 ± 0.7% | 102 ± 2% | – | – | PLT (diabetic mice [3]; dose 0.3 mM): 1350 10^3/mm^3; PLT (diabetic mice [3]; dose 0.5 mM): 1326 10^3/mm^3; RBC (diabetic mice [3]; dose 0.5 mM): 9.17 10^6/mm^3; RDW (diabetic mice [3]; dose 0.5 mM): 22.2 ± 0.02%; WBC (diabetic mice [3]; dose 0.5 mM): 8 10^3/mm^3; Alb (diabetic mice [3]; dose 0.3 mM): 2.9 ± 0.02 g/dL; Chlst (diabetic mice [3]; dose 0.3 mM): 66 ± 1.4 mg/dL; Cr (diabetic mice [3]; dose 0.3 mM): 0.41 ± 0.07 mg/dL; TG (diabetic mice [3]; dose 0.3 mM): 123 ± 3 mg/dL; UA (diabetic mice [3]; dose 0.3 mM): 65 ± 2 µM; Alb (diabetic mice [3]; dose 0.5 mM): 2.8 ± 0.01 g/dL; Chlst (diabetic mice [3]; dose 0.5 mM): 62 ± 2.8 mg/dL; Cr (diabetic mice [3]; dose 0.5 mM): 0.41 ± 0.09 mg/dL; TG (diabetic mice [3]; dose 0.5 mM): 116 ± 3 mg/dL; UA (diabetic mice [3]; dose 0.5 mM): 65 ± 2 µM
6 | 8.0 ± 0.2 g/dL | 18.1 ± 0.1% | 15.8 ± 0.1 ρg | 44.0 ± 0.2 g/dL | 44.9 μm^3 | 8.05 10^6/mm^3 | 12.2 ± 0.01% | 3.15 10^3/mm^3 | 10.9 ± 0.1 g/dL | 34.9 ± 0.2% | 15.8 ± 0.1 ρg | 41.2 ± 0.2 g/dL | 44.1 μm^3 | Cc1ccc(N2C(=O)c3ccccc3NC2c2c(C)nn(-c3ccccc3)c2Cl)c(C)c1 (stereo not drawn) [Compound 4k, 2-(5-Chloro-3-methyl-1-phenyl-1H-pyrazol-4-yl)-3-(2,4-dimethylphenyl)-2,3-dihydroquinazolin-4(1H)-one] | 67.72 ± 0.2% | 67.80 ± 0.3% | 67.87 ± 0.1% | 67.95 ± 0.2% | 68.03 ± 0.1% | 29 ± 1 mM | – | RBC (diabetic mice [3]; dose 0.5 mM): 7.92 10^6/mm^3; RDW (diabetic mice [3]; dose 0.5 mM): 24.8 ± 0.01%; WBC (diabetic mice [3]; dose 0.5 mM): 2.8 10^3/mm^3; Alb (diabetic mice [3]; dose 0.3 mM): 2.8 ± 0.07 g/dL; Chlst (diabetic mice [3]; dose 0.3 mM): 64 ± 3.2 mg/dL; Cr (diabetic mice [3]; dose 0.3 mM): 0.45 ± 0.05 mg/dL; TG (diabetic mice [3]; dose 0.3 mM): 127 ± 2.5 mg/dL; UA (diabetic mice [3]; dose 0.3 mM): 66 ± 2.7 µM; Alb (diabetic mice [3]; dose 0.5 mM): 2.8 ± 0.03 g/dL; Chlst (diabetic mice [3]; dose 0.5 mM): 60 ± 6 mg/dL; Cr (diabetic mice [3]; dose 0.5 mM): 0.42 ± 0.05 mg/dL; TG (diabetic mice [3]; dose 0.5 mM): 121 ± 4 mg/dL; UA (diabetic mice [3]; dose 0.5 mM): 67 ± 3.3 µM
7 | – | – | – | – | – | – | – | – | – | – | – | – | – | Cc1ccc(N2C(=O)c3ccccc3NC2c2c(C)nn(-c3ccccc3)c2Cl)cc1C (stereo not drawn) [Compound 4l, 2-(5-Chloro-3-methyl-1-phenyl-1H-pyrazol-4-yl)-3-(3,4-dimethylphenyl)-2,3-dihydroquinazolin-4(1H)-one] | 60.14 ± 0.1% | 60.19 ± 0.2% | 60.25 ± 0.2% | 60.30 ± 0.1% | 60.35 ± 0.2% | – | – | –
8 | – | – | – | – | – | – | – | – | – | – | – | – | – | magnolamide | – | – | – | – | – | – | – | IC50 [4]: 9.7 µM
